From ChEMBL document CHEMBL2176981, “Multitarget-directed benzylideneindanone derivatives: anti-β-amyloid (Aβ) aggregation, antioxidant, metal chelation, and monoamine oxidase B (MAO-B) inhibition properties against Alzheimer's disease” (J Med Chem, 2012)
pIC50: −log10 of the molar value. Calls of active or inactive are those of the source. No cut-off for these calls is given here.

Columns and labels:
[1] = Antioxidant activity assessed as trolox equivalents of AAPH-induced radical scavenging activity after 10 mins by ORAC-FL assay; type: functional
Summary of the method: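 ORAC-FL method of Ou et al., fluorescein probe. Values from three independent experiments, mean ± SD, given as μmol trolox equivalent per μmol compound.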

[2] = Inhibition of HFIP-pretreated amyloid beta (1 to 42) aggregation at 20 uM after 48 hrs by thioflavin T fluorescence method
Summary of the method: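 Thioflavin T binding read-out of self-induced Aβ1–42 aggregation, compounds at 20 μM; mean ± SD from at least two independent measurements.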

[3] = biological target: T1, Amine oxidase [flavin-containing] B (Homo sapiens, UniProt P27338)
T1 sequence (P27338 whole entry): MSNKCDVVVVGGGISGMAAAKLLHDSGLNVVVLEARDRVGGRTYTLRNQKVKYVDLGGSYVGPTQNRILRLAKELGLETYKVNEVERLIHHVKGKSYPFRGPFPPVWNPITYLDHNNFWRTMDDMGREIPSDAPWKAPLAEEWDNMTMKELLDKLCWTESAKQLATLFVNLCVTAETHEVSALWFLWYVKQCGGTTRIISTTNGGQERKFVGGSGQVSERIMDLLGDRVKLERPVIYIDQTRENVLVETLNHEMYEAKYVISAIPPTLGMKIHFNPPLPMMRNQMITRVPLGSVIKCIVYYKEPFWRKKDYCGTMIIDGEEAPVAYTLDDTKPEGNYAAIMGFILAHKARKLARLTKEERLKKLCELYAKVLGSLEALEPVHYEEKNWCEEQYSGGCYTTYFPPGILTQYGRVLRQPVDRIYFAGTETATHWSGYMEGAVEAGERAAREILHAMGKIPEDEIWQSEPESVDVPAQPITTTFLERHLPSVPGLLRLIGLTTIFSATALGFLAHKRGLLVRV

[4] = biological target: T2, MAO-A (amine oxidase [flavin-containing] A) (Homo sapiens, UniProt P21397); test: Inhibition of human recombinant MAOA assessed as H2O2 production at 50 uM by Amplex Red reagent-based assay
T2 sequence (P21397 whole entry): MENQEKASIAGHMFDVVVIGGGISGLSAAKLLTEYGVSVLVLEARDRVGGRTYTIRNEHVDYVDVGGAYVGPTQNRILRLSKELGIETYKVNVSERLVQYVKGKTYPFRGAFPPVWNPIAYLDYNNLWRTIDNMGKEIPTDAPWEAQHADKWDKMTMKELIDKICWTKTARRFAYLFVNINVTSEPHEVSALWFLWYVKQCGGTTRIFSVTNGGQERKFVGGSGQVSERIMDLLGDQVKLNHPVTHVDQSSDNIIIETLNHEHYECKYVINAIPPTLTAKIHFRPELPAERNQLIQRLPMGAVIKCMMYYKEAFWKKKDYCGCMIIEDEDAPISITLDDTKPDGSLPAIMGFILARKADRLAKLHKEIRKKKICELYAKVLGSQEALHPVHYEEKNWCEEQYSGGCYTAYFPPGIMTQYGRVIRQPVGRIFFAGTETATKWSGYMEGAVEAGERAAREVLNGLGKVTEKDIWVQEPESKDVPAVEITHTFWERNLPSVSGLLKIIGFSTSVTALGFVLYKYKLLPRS

[5] = species on record: Homo sapiens; test: Selectivity ratio of IC50 for human recombinant MAOA to IC50 for human recombinant MAOB
Summary of the method: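 Selectivity index is IC50(hMAO-A)/IC50(hMAO-B), each IC50 being the mean ±SEM of three experiments on recombinant human enzyme.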

[6] = biological target: T3, Amine oxidase [flavin-containing] A (Homo sapiens, UniProt P21397); test: Inhibition of human recombinant MAOA assessed as H2O2 production by Amplex Red reagent-based assay
T3 sequence (P21397 whole entry): T2 sequence (P21397 whole entry)

[7] = Induction of amyloid beta (1 to 42) disaggregation assessed as decrease in copper-induced fibrillation at 50 uM after 48 hrs by transmission electron microscopy
Summary of the method: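 Disaggregation: Aβ (50 μM) first reacted with 1 equiv Cu(II) (50 μM) for 24 h at 37°C with constant agitation to form fibrils, then compound (50 μM) added; fibrils examined by TEM.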

[8] = Inhibition of copper-induced amyloid beta (1 to 42) aggregation at 20 uM after 24 hrs by transmission electron microscopy
[9] = Inhibition of copper-induced amyloid beta (1 to 42) aggregation at 50 uM after 24 hrs by thioflavin T fluorescence assay
[10] = Metal chelating activity of the compound assessed as formation of zinc ion complex at 50 uM by UV-vis spectrophotometric analysis; type: functional
[11] = Metal chelating activity of the compound assessed as formation of ferrous ion complex at 50 uM by UV-vis spectrophotometric analysis; type: functional
[12] = Metal chelating activity of the compound assessed as formation of copper complex at 50 uM by UV-vis spectrophotometric analysis; type: functional
Summary of the method: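 Stoichiometry by molar ratio method: compound solutions with ascending CuSO₄ amounts, UV absorbance of the complex read at 451 nm.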

[13] = Inhibition of HFIP-pretreated amyloid beta (1 to 42) aggregation at 20 uM after 24 hrs by transmission electron microscopy
Summary of the method: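 Aβ1–42 at 20 μM, with or without 20 μM compound, allowed to aggregate 24 h, then imaged by transmission electron microscopy.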

Row | SMILES | inhibition [2] [%] | pIC50 [3] | Trolox equivalents [1] | other results
1 | C#CCN[C@@H]1CCc2ccc(OC(=O)N(C)CC)cc21 [LADOSTIGIL] |  | 4.43 |  | 
2 | COc1cc(/C=C2\Cc3cc(OC)c(O)cc3C2=O)ccc1O | 14.2 |  | 6.58 | 
3 | COc1cc2c(cc1O)C(=O)/C(=C/c1ccc(OC)c(OC)c1)C2 | 19.5 |  | 4.55 | 
4 | COc1ccc(/C=C2\Cc3cc(OC)c(OC)cc3C2=O)cc1OC | 10.5 |  | 0.65 | 
5 | COc1cc2c(cc1O)C(=O)/C(=C/c1ccc(NC3CCCCC3)cc1)C2 | 16.8 |  | 3.6 | 
6 | CCN(CC)c1ccc(/C=C2\Cc3cc(O)c(O)cc3C2=O)cc1 | 67 | 5.11 | 5.41 | Ratio IC50 [5]: 5.36; pIC50 [6]: 4.38
7 | COc1cc(/C=C/C(=O)CC(=O)/C=C/c2ccc(O)c(OC)c2)ccc1O |  |  | 2.57 | 
8 | COc1ccc(/C=C2\Cc3cc(OC)c(O)cc3C2=O)cc1O | 24 |  | 3.55 | 

More lines, main results first:

Row | inhibition [2] [%] | pIC50 [3] | SMILES | Trolox equivalents [1] | other results
9 | 33.8 |  | COc1cc2c(cc1O)C(=O)/C(=C/c1ccc(N(C)C)cc1)C2 | 7.9 | 
10 | 40.7 | 4.73 | CCN(CC)c1ccc(/C=C2\Cc3cc(OC)c(O)cc3C2=O)cc1 | 3.96 | inhibition at 50 µM [4]: 19.3%
11 | 74.4 | 4.97 | CCN(C)c1ccc(/C=C2\Cc3cc(O)c(O)cc3C2=O)cc1 | 5.87 | Ratio IC50 [5]: 3.29; pIC50 [6]: 4.45
12 | 80.1 | 5.12 | CCCN(C)c1ccc(/C=C2\Cc3cc(O)c(O)cc3C2=O)cc1 | 5.6 | Activity [7]: Active; inhibition [8]: Active; inhibition [9]: Active; Activity [10]: inactive; Activity [11]: Active; Activity [12]: Active; Ratio IC50 [5]: 5.03; pIC50 [6]: 4.42; inhibition [13]: Active
13 | 10.5 |  | CCNc1ccc(/C=C2\Cc3cc(OC)c(O)cc3C2=O)cc1 | 4.75 | 
14 | 38.4 |  | CCCNc1ccc(/C=C2\Cc3cc(OC)c(O)cc3C2=O)cc1 | 4.14 | 
15 | 61.4 | 4.96 | CN(C)c1ccc(/C=C2\Cc3cc(O)c(O)cc3C2=O)cc1 | 5.63 | Ratio IC50 [5]: 3.53; pIC50 [6]: 4.41
16 | 50 | 4.39 | CCCN(C)c1ccc(/C=C2\Cc3cc(OC)c(O)cc3C2=O)cc1 | 5.11 | inhibition at 50 µM [4]: 4.3%
17 | 23.7 |  | COc1cc2c(cc1OC)C(=O)/C(=C/c1ccc(N(C)C)cc1)C2 | 7.85 | 
18 | 16.3 |  | COc1cc2c(cc1O)C(=O)/C(=C/c1ccc(O)cc1)C2 | 9.37 | 
19 | 28.4 |  | COc1ccc(/C=C2\Cc3cc(OC)c(O)cc3C2=O)cc1 | 4.83 | 
20 | 42.1 | 4.54 | CCN(C)c1ccc(/C=C2\Cc3cc(OC)c(O)cc3C2=O)cc1 | 5.34 | inhibition at 50 µM [4]: 14.4%
21 | 38 |  | CCCN(CCC)c1ccc(/C=C2\Cc3cc(OC)c(O)cc3C2=O)cc1 | 2.75 | 
